Measurements as given in ChEMBL document CHEMBL1649491, “Renal disposition of colistin in the isolated perfused rat kidney” (Antimicrob Agents Chemother, 2009).
Positions of bridges follow the written chain, without caps; N, C: chain ends. Non-standard residues stand in square brackets, D forms with d. Residues, ends and D or L forms follow the SMILES beside them. *: point of attachment. Heptanoyl(6-Me) = CC(C)CCCCC(=O)*; Dab = NCC[C@H](N)C(=O)O

Assays:
Plasma [1] = assay: (§1) Fraction unbound in […] at 1 ug/ml by LC-MS/MS analysis; assay type: ADME, cell-free; conditions: rat
In short: (§2)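 Unbound fraction was measured in IPK perfusate by ultrafiltration, at colistin sulfate levels approximating initial and end perfusion concentrations. Colistin A and B in ultrafiltrate and unfiltered perfusate were quantified by LC-MS/MS. fu is the ultrafiltrate/perfusate concentration ratio, determined separately for A and B.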

Kidney [2] = assay: (§3) Clearance in rat perfused kidney at 2 ug/ml after 5 to 105 mins by LC-MS/MS analysis; assay type: ADME, tissue-based; conditions: in vivo
In short: (§4)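 Isolated perfused kidneys from male Sprague-Dawley rats (400 to 450 g) in a recirculating 160 ml perfusate with [3H]inulin (130 kBq) for GFR. Colistin sulfate bolus gave an initial 2 µg/ml (1.27 µM colistin A+B). Urine was collected in 5-min intervals from 5 to 105 min, with perfusate sampled at midpoints. Colistin A and B were measured by LC-MS/MS. CLR and CR were derived; n = 5, mean ± SD.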

Kidney [3] = assay: Clearance in rat perfused kidney assessed as clearance ratio at 2 ug/ml after 5 to 105 mins by LC-MS/MS analysis; assay type: ADME, tissue-based; in short: as §4
[4] = Drug absorption in rat tubular urine at 2 ug/ml after 5 to 105 mins by LC-MS/MS analysis; assay type: ADME, tissue-based; in short: as §4
Kidney [5] = assay: Tubular reabsorption in rat perfused kidney at 2 ug/ml after 5 to 105 mins by LC-MS/MS analysis; assay type: ADME, tissue-based; in short: as §4
Plasma [6] = assay: (§5) Fraction unbound in Sprague-Dawley rat plasma; assay type: ADME, cell-free
[7] = as §1; assay type: ADME, cell-free, Plasma; conditions: rat; in short: as §2
[8] = as §3; assay type: ADME, tissue-based; conditions: perfused kidney; in short: as §4
[9] = as §5; assay type: ADME, cell-free; conditions: Sprague-Dawley

| Fu (Plasma [1]) | CL (Kidney [2]) [mL/min] | Ratio (Kidney [3]) | Activity [4] [%] | Activity (Kidney [5]) [%] | Fu (Plasma [6]) | fraction unbound at 1 ug/ml [7] | CL renal at 2 ug/ml [8] [mL/min] | fraction unbound [9] | Molecule |
| --- | --- | --- | --- | --- | --- | --- | --- | --- | --- |
| 0.41 | 0.028 | < 0.1 | > 90 | > 90 | 0.36 |  |  |  | COLISTIN |
|  |  | < 0.1 | > 90 | > 90 |  | 0.6 | 0.028 | 0.52 | CC(C)CCCCC(=O)N[C@@H](CCN)C(=O)N[C@H](C(=O)N[C@@H](CCN)C(=O)N[C@H]1CCNC(=O)[C@H]([C@@H](C)O)NC(=O)[C@H](CCN)NC(=O)[C@H](CCN)NC(=O)[C@H](CC(C)C)NC(=O)[C@@H](CC(C)C)NC(=O)[C@H](CCN)NC1=O)[C@@H](C)O [COLISTIN B] ({Heptanoyl(6-Me)}-[Dab]T[Dab][Dab][Dab][dL]L[Dab][Dab]T; lactam 4-C) |
